Measurements from ChEMBL document CHEMBL1629557, “Development of intergenotypic chimeric replicons to determine the broad-spectrum antiviral activities of hepatitis C virus polymerase inhibitors” (Antimicrob Agents Chemother, 2008).

Legend:
Hepatitis C virus [1] = test: Antiviral activity against Hepatitis C virus isolate Con1 infected in human Huh7.5 cells assessed as decrease in viral RNA replication after 3 days by hRLuc reporter gene assay; assay type: functional, organism-based, Hepacivirus hominis; settings: Con1, Huh-7, 72 h
Method in brief: (§1)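 Stable Huh7.5 replicon cell lines, kept in medium with 250 μg/ml G418, seeded at 2e4/well and settled 30 min. Compounds were added in half-log serial dilutions with solvent (compound-free) controls for 3 days at 37°C, then hRLuc activity was read. Fold change is EC50 relative to wild-type Con-1.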

Hepatitis C virus [2] = test: Antiviral activity against Hepatitis C virus genotype 1a H77 infected in human Huh7.5 cells assessed as decrease in viral RNA replication after 3 days by hRLuc reporter gene assay; assay type: functional, organism-based, Hepacivirus hominis; settings: genotype 1a H77, Huh-7, 72 h; method in brief: as §1
Hepatitis C virus [3] = test: Antiviral activity against Hepatitis C virus genotype 2a JFH1 infected in human Huh7.5 cells assessed as decrease in viral RNA replication after 3 days by hRLuc reporter gene assay; assay type: functional, organism-based, Hepacivirus hominis; settings: JFH-1, Huh-7, 72 h; method in brief: as §1
Hepatitis C virus [4] = test: Antiviral activity against Hepatitis C virus isolate Con1 transfected with NS5B polymerase of HCV genotype 2b in human Huh7.5 cells assessed as decrease in viral RNA replication after 3 days by hRLuc reporter gene assay; assay type: functional, organism-based, Hepacivirus hominis; settings: Con1, Huh-7, 72 h; method in brief: as §1
Hepatitis C virus [5] = test: Antiviral activity against Hepatitis C virus isolate Con1 transfected with NS5B polymerase of HCV genotype 3a infected in human Huh7.5 cells assessed as decrease in viral RNA replication after 3 days by hRLuc reporter gene assay; assay type: functional, organism-based, Hepacivirus hominis; settings: Con1, Huh-7, 72 h; method in brief: as §1
Hepatitis C virus [6] = test: Antiviral activity against Hepatitis C virus isolate Con1 transfected with NS5B polymerase of HCV genotype 4a infected in human Huh7.5 cells assessed as decrease in viral RNA replication after 3 days by hRLuc reporter gene assay; assay type: functional, organism-based, Hepacivirus hominis; settings: Con1, Huh-7, 72 h; method in brief: as §1
Hepatitis C virus [7] = test: Antiviral activity against Hepatitis C virus isolate Con1 transfected with NS5B polymerase of HCV genotype 5a infected in human Huh7.5 cells assessed as decrease in viral RNA replication after 3 days by hRLuc reporter gene assay; assay type: functional, organism-based, Hepacivirus hominis; settings: Con1, Huh-7, 72 h; method in brief: as §1
Hepatitis C virus [8] = test: Ratio of EC50 for wild-type Hepatitis C virus isolate Con1 to EC50 for Hepatitis C virus genotype 1a H77 in human Huh7.5 cells by hRLuc reporter gene assay; assay type: functional, Hepacivirus hominis, Huh-7; method in brief: as §1
Hepatitis C virus [9] = test: Ratio of EC50 for wild-type Hepatitis C virus isolate Con1 to EC50 for Hepatitis C virus genotype 2a JFH1 in human Huh7.5 cells by hRLuc reporter gene assay; assay type: functional, Hepacivirus hominis, Huh-7; method in brief: as §1
Hepatitis C virus [10] = test: Ratio of EC50 for wild-type Hepatitis C virus isolate Con1 to EC50 for Hepatitis C virus isolate Con1 transfected with NS5B polymerase of HCV genotype 2b in human Huh7.5 cells by hRLuc reporter gene assay; assay type: functional, Hepacivirus hominis, Huh-7; method in brief: as §1
Hepatitis C virus [11] = test: Ratio of EC50 for wild-type Hepatitis C virus isolate Con1 to EC50 for Hepatitis C virus isolate Con1 transfected with NS5B polymerase of HCV genotype 3a in human Huh7.5 cells by hRLuc reporter gene assay; assay type: functional, Hepacivirus hominis, Huh-7; method in brief: as §1
Hepatitis C virus [12] = test: Ratio of EC50 for wild-type Hepatitis C virus isolate Con1 to EC50 for Hepatitis C virus isolate Con1 transfected with NS5B polymerase of HCV genotype 4a in human Huh7.5 cells by hRLuc reporter gene assay; assay type: functional, Hepacivirus hominis, Huh-7; method in brief: as §1
Hepatitis C virus [13] = test: Ratio of EC50 for wild-type Hepatitis C virus isolate Con1 to EC50 for Hepatitis C virus isolate Con1 transfected with NS5B polymerase of HCV genotype 5a in human Huh7.5 cells by hRLuc reporter gene assay; assay type: functional, Hepacivirus hominis, Huh-7; method in brief: as §1
Hepatitis C virus [14] = test: Ratio of EC50 for wild-type Hepatitis C virus isolate Con1 to EC50 for Hepatitis C virus isolate Con1 with NS5B polymerase L419I mutant in human Huh7.5 cells by hRLuc reporter gene assay; assay type: functional, Hepacivirus hominis, Huh-7
Method in brief: (§2)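 Transient assay: Huh7.5 cells electroporated with 10 μg in vitro replicon transcript at 220 V, seeded at 6 × 10^4 cells/well, and given 4 h recovery. Half-log serial compound dilutions with solvent controls were then added for 3 days at 37°C, and hRLuc luciferase was read. EC50 was taken as 50% of compound-free signal by nonlinear regression, as mean ± SD of 2–3 independent experiments. Fold change is relative to wild-type Con-1.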

Hepatitis C virus [15] = test: Ratio of EC50 for wild-type Hepatitis C virus isolate Con1 to EC50 for Hepatitis C virus isolate Con1 with NS5B polymerase I482L mutant in human Huh7.5 cells by hRLuc reporter gene assay; assay type: functional, Hepacivirus hominis, Huh-7; method in brief: as §2
Hepatitis C virus [16] = test: Ratio of EC50 for wild-type Hepatitis C virus isolate Con1 to EC50 for Hepatitis C virus isolate Con1 with NS5B polymerase L419I and I482L mutant in human Huh7.5 cells by hRLuc reporter gene assay; assay type: functional, Hepacivirus hominis, Huh-7; method in brief: as §2

| SMILES | EC50 (Hepatitis C virus [1]) | EC50 (Hepatitis C virus [2]) | EC50 (Hepatitis C virus [3]) | EC50 (Hepatitis C virus [4]) | EC50 (Hepatitis C virus [5]) | EC50 (Hepatitis C virus [6]) | EC50 (Hepatitis C virus [7]) | fold change (FC) (Hepatitis C virus [8]) | fold change (FC) (Hepatitis C virus [9]) | fold change (FC) (Hepatitis C virus [10]) | fold change (FC) (Hepatitis C virus [11]) | fold change (FC) (Hepatitis C virus [12]) | fold change (FC) (Hepatitis C virus [13]) | fold change (FC) (Hepatitis C virus [14]) | fold change (FC) (Hepatitis C virus [15]) | fold change (FC) (Hepatitis C virus [16]) |
| --- | --- | --- | --- | --- | --- | --- | --- | --- | --- | --- | --- | --- | --- | --- | --- | --- |
| COc1ccc2c(O[C@@H]3C[C@H]4C(=O)N[C@@]5(C(=O)O)C[C@@H]5/C=C\CCCCC[C@H](NC(=O)OC(C)(C)C)C(=O)N4C3)cc(-c3ccccn3)nc2c1 [listing 1 of 2 here] | 6.6 nM | 20 nM | 740 nM | 26 nM | 22 nM | 53 nM | 23 nM | – | – | – | – | – | – | – | – | – |
| COc1ccc2c(O[C@@H]3C[C@H]4C(=O)N[C@@]5(C(=O)O)C[C@@H]5/C=C\CCCCC[C@H](NC(=O)OC(C)(C)C)C(=O)N4C3)cc(-c3ccccn3)nc2c1 [listing 2 of 2 here] | – | – | – | – | – | – | – | 3 | 112 | 4 | 3 | 8 | 3 | – | – | – |
| CC(C)C#Cc1cc(N(C(=O)[C@H]2CC[C@H](C)CC2)C(C)C)c(C(=O)O)s1 | 25 nM | 20 nM | 6100 nM | > 32000 nM | > 32000 nM | 2200 nM | 200 nM | 1 | 244 | >1280 | >1280 | 88 | 8 | 326 | 201 | 2238 |
| O=C(O)c1ccc2c(c1)nc(-c1ccc(OCc3cc(C(=O)N4CCC(O)CC4)ccc3-c3ccc(Cl)cc3)cc1F)n2C1CCCCC1 | 900 nM | 490 nM | 6900 nM | 30000 nM | 210 nM | 1500 nM | 160 nM | 1 | 8 | 33 | 0.2 | 2 | 0.2 | 4 | 3 | 8 |
| NC(=O)COc1ccc2c(c1)S(=O)(=O)N=C(c1c(O)c3ccccc3n(NC3CCC3)c1=O)N2 | 33 nM | 140 nM | > 32000 nM | > 32000 nM | > 32000 nM | 25000 nM | 5000 nM | 4 | >970 | >970 | >970 | 758 | 152 | 0.2 | 0.5 | 0.2 |
| C[C@@]1(O)[C@H](O)[C@@H](CO)O[C@H]1n1ccc(N)nc1=O | – | – | – | – | – | – | – | 1 | 1 | 0.4 | 0.2 | 2 | 0.5 | 1 | 1 | 2 |
| CNC(=O)c1c(-c2ccc(F)cc2)oc2cc(N(CCO)S(C)(=O)=O)c(C3CC3)cc12 [NESBUVIR] | 42 nM | 38 nM | 130 nM | 55 nM | 51 nM | 69 nM | 3.2 nM | 1 | 3 | 1 | 1 | 2 | 0.1 | 2 | 1 | 3 |
